Legend:
Type in all cases: functional
[1] = Ratio of IC50 of ethylketazocine (EK) in the presence of compound to IC50 of ethylketazocine in the absence of compound
Procedure, shortened: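 Guinea pig ileum longitudinal muscle, electrically stimulated; the kappa agonist ethylketazocine (EK) was run with and without the test antagonist, given at 20 nM or 2 nM depending on the compound. The IC50 ratio is EK IC50 with antagonist over EK IC50 alone.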

Cavia porcellus [2] = organism: Cavia porcellus; test: The agonist potency of compound was determined relative to control morphine IC50
Procedure, shortened: (§1)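 Electrically stimulated longitudinal muscle of guinea pig ileum; agonist IC50 for inhibition of the twitch, with potency expressed relative to a control morphine IC50 run in the same preparation.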

Cavia porcellus [3] = organism: Cavia porcellus; test: Inhibitory concentration of compound was measured in muscle of the guinea pig ileum; details: Muscle tissue; procedure, shortened: as §1
Cavia porcellus [4] = organism: Cavia porcellus; test: Inhibitory concentration of morphine was measured in muscle of the guinea pig ileum; details: Muscle tissue; procedure, shortened: as §1

N=C(N)NCCOCCOCCN[C@@H]1CC[C@@]2(O)C3Cc4ccc(O)c5c4C2(CCN3CC2CC2)[C@H]1O5.O=S(=O)(O)O (some centres not stated)
IC50 ratio [1]: 1 | Relative potency (Cavia porcellus [2]): 9.1 | IC50 (Cavia porcellus [3]): 11.4 nM | IC50 (Cavia porcellus [4]): 104 nM

NCCOCCOCCN[C@@H]1CC[C@@]2(O)C3Cc4ccc(O)c5c4C2(CCN3CC2CC2)[C@H]1O5 (some centres not stated)
IC50 ratio [1]: 1.1 | Relative potency (Cavia porcellus [2]): 5.8 | IC50 (Cavia porcellus [3]): 21.1 nM | IC50 (Cavia porcellus [4]): 123 nM

Oc1ccc2c3c1O[C@H]1[C@H](NCCOCCOCCNCc4ccccc4)CC[C@@]4(O)C(C2)N(CC2CC2)CCC314 (some centres not stated)
IC50 ratio [1]: 3.1 | Relative potency (Cavia porcellus [2]): 5.2 | IC50 (Cavia porcellus [3]): 206 nM | IC50 (Cavia porcellus [4]): 107 nM

— ChEMBL document CHEMBL1123510, “Investigation of the structural requirements for the kappa-selective opioid receptor antagonist, 6 beta,6 beta'-[ethylenebis(oxyethyleneimino)]bis[17-(cyclopropylmethyl)- 4,5 alpha-epoxymorphinan-3,14-diol] (TENA)” (J Med Chem, 1986)
